Shown are actives, neighbours in structure and some others; about 3.8% of the full set was active somewhere.
hERG rescue = hERG (human) protection from proarrhythmic block; Q12809; hit rate 0.51% among 310,000; AID 1511; activation (rescue from dofetilide block), less the hit threshold, % at 10 µM; CHO-hERG, FluxOR thallium flux, dofetilide IC70 present;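 active = activation above the mean of controls blocked by dofetilide plus 5 SD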;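 also: thallium influx through hERG after potassium depolarization seen as dye fluorescence rise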
KCNK9 block = inhibitors of human KCNK9 two-pore domain potassium channel. Q9NPC2. HEK293 KCNK9, FluxOR thallium flux fluorescence; stronger effect = lower value. B-score at 10 µM. hit rate 1.2% among 310,000. AID 488922;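 active = ratio B-score over 3 SD below the library mean, with starting fluorescence within 5 SD of its mean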;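 also: negative B-score means less thallium flux so channel inhibition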
Kir21 inh = blocks the mouse Kir2.1 inward-rectifier potassium channel; P35561; HEK293-Kir2.1, FluxOR thallium flux fluorescence; stronger effect = lower value; B-score at 10 µM; hit rate 0.85% among 310,000;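 active = fluorescence ratio B-score at or below minus 3 SD of library scores, with starting-brightness B-score within 2 SD, cut at about -4.2 in these data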;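 also: channel flux triggered by added potassium and thallium sulfate stimulus; B-score of peak minus minimum fluorescence over baseline after thallium stimulus; more negative B-score means stronger Kir2.1 block with less thallium influx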
KCNK3 inh = human KCNK3 channel inhibition, primary screen; O14649; CHO-KCNK3 thallium flux, FluxOR fluorescence; stronger effect = lower value; B-score at 10 µM; hit rate 0.84% among 340,000;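 active = B-score under library mean minus 4 SD, starting fluorescence ratio at most library mean plus 5 SD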;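 also: more negative B-score means stronger inhibition of thallium flux through KCNK3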
Target sequence (O14649 whole entry, looked up): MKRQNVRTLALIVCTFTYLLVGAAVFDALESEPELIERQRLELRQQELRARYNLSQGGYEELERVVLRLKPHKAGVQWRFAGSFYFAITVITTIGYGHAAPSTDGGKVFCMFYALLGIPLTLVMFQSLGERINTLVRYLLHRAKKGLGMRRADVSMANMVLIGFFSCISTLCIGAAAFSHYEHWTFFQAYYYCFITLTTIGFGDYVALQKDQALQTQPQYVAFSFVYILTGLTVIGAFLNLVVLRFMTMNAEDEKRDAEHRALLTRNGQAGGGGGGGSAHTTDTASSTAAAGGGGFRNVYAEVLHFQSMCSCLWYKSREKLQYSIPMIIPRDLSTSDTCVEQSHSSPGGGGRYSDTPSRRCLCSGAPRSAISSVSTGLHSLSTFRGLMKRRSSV
KCNQ1 act = potentiators or activators of human KCNQ1 potassium channel | P51787 | B-score at 10 µM | CHO-K1 KCNQ1, thallium flux FluxOR fluorescence; stronger effect = higher value | hit rate 0.35% among 310,000;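 active = fluorescence ratio B-score, a plate-corrected score, at least three library SD, with initial intensity B-score within 5 SD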
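Assay system: stable KCNQ1 CHO-K1 line; medium: assay buffer, equal DMSO in all wells; timing: 90 min dye loading and 20 min compound exposure, both at room temperature; technique: kinetic FluxOR thallium fluorescence, 10-s 1-Hz baseline, 110-s post-stimulus read; read-out basis: B score of baseline-normalized fluorescence ratio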
KCNQ1 block = inhibitors of human KCNQ1 potassium channel; P51787; CHO-K1 KCNQ1, FluxOR thallium flux fluorescence; stronger effect = higher value; B-score at 10 µM; hit rate 1.3% among 310,000;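 active = compounds whose thallium flux B-score, printed positive for inhibition, exceeds three library SD while starting fluorescence stays within three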;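 also: channel opened by potassium depolarization with thallium stimulus after 20 min compound exposure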
Starred values were filed as active, the others as inactive; i = inactive; x = no result given.

SMILES | hERG rescue | KCNK9 block | Kir21 inh | KCNK3 inh | KCNQ1 act | KCNQ1 block
COC(C(=O)N/N=C(\C)c1ccc(O)cc1)c1ccccc1 (stereo unspecified) | 5.1* | i | 0.36 | i | i | i
O=C(Nc1ccccc1N1CCCC1)C1CCN(S(=O)(=O)c2ccccc2C(F)(F)F)CC1 | -4 | i | 1.6 | i | i | i
COc1cccc(/C=C2/Sc3ccc(C(=O)NCCCN4CCCC4)cc3NC2=O)c1 | -28 | i | -1.2 | i | i | i
COc1ccc(Br)c(/C=N/NC(=O)COc2ccc(-c3ccccc3)cc2)c1 | -13 | i | -0.3 | -9.2* | i | i
O=S(=O)(Cc1cc(Oc2ccccc2)nc(-c2ccccc2)n1)c1ccccc1 | -8 | i | 1.4 | i | i | i
CC(C(=O)NCCCc1ccccc1)c1ccc([N+](=O)[O-])cc1 (stereo unspecified) | -5 | i | -4.4* | i | i | i
Cc1ccc(CN2CCN(/N=C/c3cccn3C)CC2)c(C)c1 | -12 | i | 0.02 | i | i | i
O=S(=O)(c1ccccc1)c1ccc(C(F)(F)F)cn1 | -6 | i | -0.19 | i | i | i
O=C(O)CC(NC(=O)C(F)(F)F)c1ccc2c(c1)OCO2 (stereo unspecified) | -9 | i | 1.2 | i | i | i
O=C1C=CC(=O)C(C2=C3C(=O)N(CCc4ccccc4)CC(=O)N3CCC2)=C1 | -37 | i | -7* | x | i | i
COC(=O)c1cc(NC(=O)C2(S(=O)(=O)c3ccc(Cl)cc3)CC2)cc(C(=O)OC)c1 | -9 | i | 0.97 | i | i | i
O=C(NCCNCc1cccc(Cl)c1)c1ccco1 | x | x | x | i | x | x
CC(C)CCNC(=O)[C@H](Cc1ccccc1)N1Cc2ccccc2C1=O | -10 | i | -0.5 | i | i | i
Nc1ccccc1-c1nnc(-c2ccc(-c3ccccc3)cc2)o1 | -8 | i | 0.24 | i | i | i
c1ccc(Nc2nc(NCc3ccco3)c3ccccc3n2)cc1 | -23 | i | -17* | i | i | i
COc1cccc(N(CC(=O)NC2CC3CCC2C3)S(=O)(=O)c2ccccc2)c1 (stereo unspecified) | -8 | i | -0.11 | i | i | i
Cc1ccc(S(=O)(=O)N2CCCCC2CCNC(=O)C(=O)NCc2ccccc2)cc1 (stereo unspecified) | -1 | i | 2.1 | i | i | i
CN(C)CCSc1nc(-c2ccccc2)nc2c1CCC2 | -5 | i | -1.4 | i | i | i
Cc1nnc(SCc2cc(=O)oc3cc(O)ccc23)n1Cc1ccccc1 | 11* | i | -0.01 | i | i | i
Cc1cc(C)c(C(=O)c2ccc(C(=O)N3CCCCC3)cc2)c(C)c1 | 14* | i | 0.21 | i | i | i
CC(C)C(=O)Nc1ccc2c(c1)Cc1cc(NC(=O)C(C)C)ccc1-2 | 6.0* | i | -0.43 | i | i | i
Cc1ccc(NC(=O)N2CCCCCC2)cc1C | -9 | i | -0.81 | i | i | i
CNCCCC1Sc2ccccc2Oc2ccccc21 (stereo unspecified) | -9 | i | -6* | i | i | i
Cc1ccc(N=Nc2ccc(O)c3ncccc23)cc1 | 20* | i | -0.88 | i | 16* | i
COc1ccccc1NC(=O)CSC1=NC(=O)C(Cc2ccccc2)C(=O)N1 (stereo unspecified) | -8 | i | -1.1 | i | i | i
SMILES | hERG rescue | KCNK9 block | Kir21 inh | KCNK3 inh | KCNQ1 act | KCNQ1 block
Cc1ccc(O)c(NC(=O)c2cccc(NC(=O)c3ccco3)c2)c1 | -9 | -6.9* | 1.3 | -9.4* | i | i
Cc1cc(Cl)ccc1NC(=O)CCC(=O)N/N=C/c1cc([N+](=O)[O-])ccc1O | -10 | i | 1.7 | i | i | i
CCN=c1scc(-c2ccco2)n1/N=C/c1ccc(O)cc1 | -11 | i | 0.79 | i | i | i
CCN(CC)c1c([N+](=O)[O-])c(=O)n(C)c2ccccc12 | -10 | i | -2.1 | i | i | i
Cc1c(C(=O)NCCSCc2ccccc2)cccc1[N+](=O)[O-] | -4 | i | 1.5 | i | i | i
Cn1c(NCc2ccc(Cl)cc2)nc2ccccc21 | -9 | i | -9.6* | i | i | i
COc1cc(CNCc2ccccn2)ccc1OCc1c(Cl)cccc1Cl | -1 | i | -8.8* | i | i | i
CCCCC(C(=O)OCC)C(N)Cc1ccc(F)cc1 (stereo unspecified) | -5 | i | -4.7* | i | i | i
O=C(Nc1ccc(N2CCOCC2)cc1)c1ccc([N+](=O)[O-])cc1 | -9 | i | 2.1 | i | i | i
Cc1ccc(S(=O)(=O)N(C)C)cc1NC(=O)CSc1nc2ccccc2c(=O)n1CC1CCCO1 (stereo unspecified) | -14 | i | -1.1 | i | i | i
O=C(CN1C(=O)c2ccccc2S1(=O)=O)Nc1ccccc1 | 0 | i | 0.04 | i | i | i
COc1ccc(CCNC(=O)COc2ccc(N(C)S(=O)(=O)c3ccc(Cl)cc3)cc2)cc1 | -4 | i | -5.9* | i | i | i
CCCC(=O)c1ccc2c(c1)OCCO2 | -1 | i | 0.06 | i | i | i
CCCCNC(=O)OCC(CC)NC(=O)OCC(C)C (stereo unspecified) | 0 | i | -2.3 | i | i | i
CC1=C(C(=O)OC2CCCC2)C(c2ccc(C)o2)C2=C(CC(c3cccs3)CC2=O)N1 (stereo unspecified) | -10 | i | 0 | i | i | 8*
CCCCC1C(=O)N(c2ccccc2)N(c2ccc(O)cc2)C1=O (stereo unspecified) | x | x | x | -10* | x | x
CN(C(=O)c1cccc(COc2ccc(Cl)cc2Cl)c1)c1ccccc1 | -12 | i | -6* | i | i | i
CCCCOc1ccc(CSC(=N)N)cc1Cl | -20 | i | -12* | i | i | i
CCOc1ccc(OCCNC(=O)c2cc(C3CC3)nc3c2cnn3C(C)C)cc1 | x | x | x | -8.9* | x | x
CCn1c(C)c(C(C)=O)c(N2CCN(c3ccc(OC)cc3)CC2)nc1=S | -7 | i | -0.02 | i | i | i
O=C(/C=C/Nc1ccc(Oc2ccccc2)cc1)c1ccco1 | -7 | i | 0.13 | i | i | i
Cc1ccc(NC(=S)NC(=O)c2cncc(Br)c2)cc1Cl | 8.8* | i | 0.57 | i | i | i

Screening results: PubChem BioAssay, Johns Hopkins Ion Channel Center
